Measured values from different studies.
Target: Calcium/calmodulin-dependent protein kinase type 1 (CAMK1, Homo sapiens, UniProt Q14012)

Structure (SMILES) | test | setting | quantity | value
O=C(O)[C@@H]1[C@@H](Cn2nnc3ccccc3c2=O)CC[C@H]1C(=O)c1ccc(OCCC2CCOCC2)cc1 | cell-free assay, competition with immobilised ligand | 1 µM | remaining binding | 92%
COc1cc(Cl)c(C(=O)N[C@@H](CN[C@H]2CC[C@@H](N)CC2)Cc2ccc(C#N)cc2)cc1-c1ccc(CN[C@H](C)c2ccc(C)cc2)o1 | enzyme activity, inhibitor | 1 µM | remaining activity | 108%
CN(C)C(=O)Cn1cc(-c2nc([C@@](C)(c3ccc(-c4cnc(N)nc4)cc3)C3CC3)no2)cn1 | cell-free assay, competition with immobilised ligand | 1 µM | remaining binding | 100%
FC(F)c1nc2ccccc2n1-c1nc(N2CCOCC2)nc(N2CCOCC2)n1 | enzyme activity, inhibitor | 10 µM | remaining activity | 114%
CC/C(=N\NC(=O)NCc1cccc(O)c1)c1ccc(O)c(C)c1O | enzyme activity, inhibitor | 0.1 µM | inhibition | -2.3%
CS(=O)(=O)N1CCCC(NC(=O)[C@H](CCC2CCCCC2)NC(=O)c2ccc(CNc3ncnc4c3nnn4-c3ccccc3)cc2)C1 (stereo partly drawn) | cell-free assay, competition with immobilised ligand | 0.1 µM | remaining binding | 96%
COc1cc(-c2cc(-c3ccc(N4CCNCC4)cc3)cnc2C)cc(OC)c1OC | enzyme activity, inhibitor | 0.1 µM | inhibition | 1%
O=C(Nc1cnc(Oc2ccc(F)cc2)nc1)N1CCc2ncccc2[C@@H]1c1ccc(F)cc1 | cell-free assay, competition with immobilised ligand | 1 µM | remaining binding | 73%
Nc1nc(Nc2ccccc2)sc1C(=O)c1c(F)cccc1F | enzyme activity, inhibitor | 10 µM | remaining activity | 55%
COc1cc(Nc2cnc(C#N)c(O[C@H](C)CN(C)C)n2)ncc1-c1cnn(C)c1 | enzyme activity, inhibitor, radiometric | 1 µM | remaining activity | 92%
Cc1noc([C@H]2C[C@@H](c3ccc(C(F)(F)F)cc3)CN(C(=O)N3CCS(=O)(=O)C3)C2)n1 | cell-free assay, competition with immobilised ligand | 1 µM | remaining binding | 100%
CCN(CC)CCNC(=O)c1c(C)[nH]c(/C=C2\C(=O)Nc3ccc(F)cc32)c1C | enzyme activity, inhibitor | 10 µM | inhibition | 87%
CC(C)(C)C(=O)c1sc(NC2CCCCC2)nc1N | enzyme activity, inhibitor | 10 µM | remaining activity | 109%
Cc1cc(-n2nc(Cc3cc(F)cc(C(F)(F)F)c3)nc2C)ccc1C(N)=O | cell-free assay, competition with immobilised ligand | 1 µM | remaining binding | 90%
N#CCCc1ccc2c(c1)-c1[nH]c3ccc([N+](=O)[O-])cc3c1CC(=O)N2 | cell-free assay | 0.5 µM | remaining signal | 96%
COc1cccc2c(NCc3ccccc3)nc(-n3c(N)nc4ccccc43)nc12 | target engagement in cells, inhibitor, chemoproteomics | 20 mM | inhibition | -2.1%
O=C1NC(=O)c2cc(Nc3ccc(F)cc3)c(Nc3ccc(F)cc3)cc21 | cell-free assay | 0.5 µM | remaining signal | 104%
Cc1cnc(NC2CCOCC2)nc1-n1cnc(C(=O)NC(CN)c2cc(F)cc(Cl)c2)c1 (stereo not drawn) | enzyme activity, inhibitor, radiometric | 1 µM | remaining activity | 88%
NS(=O)(=O)c1cc(NC(=O)Cc2ccccc2)ccc1Oc1cccc(Cl)c1 | cell-free assay, competition with immobilised ligand | 1 µM | remaining binding | 90%
COc1cc(/C=C/C(=O)CC(=O)/C=C/c2ccc(O)c(OC)c2)ccc1O | enzyme activity, inhibitor | 1 µM | activity vs control | 86%
Cc1ccc(Nc2nccc(N(C)c3ccc4c(C)n(C)nc4c3)n2)cc1S(N)(=O)=O | enzyme activity, inhibitor | 0.3 µM | inhibition | 13%
CCCCNc1ncc2c(-c3ccc(F)cc3)nn(C[C@H]3CC[C@H](N)CC3)c2n1 | target engagement in cells, inhibitor, chemoproteomics | 20 mM | inhibition | 2.2%
O=C1Nc2ccc(Cl)cc2C1=Cc1cc(Cl)c(O)c(Cl)c1 | cell-free assay | 0.5 µM | remaining signal | 94.9%
O=C(Nc1cnn(-c2csc(C(=O)NC3COC3)c2)c1)Nc1c(F)cccc1Cl | enzyme activity, inhibitor | 5 µM | remaining activity | 98%
CNC(=O)c1cc(Oc2ccc(NC(=O)Nc3ccc(Cl)c(C(F)(F)F)c3)cc2)ccn1 | enzyme activity, inhibitor | 0.3 µM | inhibition | -6%
CC(C)(O)[C@H]1CC[C@H](Nc2ccc3ncc(-c4cccc(C(F)(F)F)c4)n3n2)CC1 | enzyme activity, inhibitor | 1 µM | remaining activity | 100%
O=C(NS(=O)(=O)c1ccc(NCC2CCOCC2)c([N+](=O)[O-])c1)c1ccc(N2CCN(Cc3ccc(C(F)(F)F)cc3-c3ccc(Cl)cc3)CC2)cc1Oc1cnc2[nH]ccc2c1 | cell-free assay, competition with immobilised ligand | 1 µM | remaining binding | 100%
Cc1sc(C(=O)NC2COC2)cc1-n1cc(NC(=O)Nc2c(F)cccc2Cl)cn1 | enzyme activity, inhibitor | 10 µM | remaining activity | 115%
CCCOc1ccc(OC)c(F)c1C(=O)c1ccc(C(=O)N[C@@H]2CNC[C@H]2NC(=O)c2ccc3[nH]ncc3c2)cc1 | enzyme activity, inhibitor | 10 µM | remaining activity | 34%
C=CC(=O)Nc1cc(Nc2nccc(Nc3cc(Cl)c(F)cc3C(C)(C)O)n2)c(OC)cc1N1CC[C@@H](N(C)C)C1 | enzyme activity, inhibitor | 1 µM | inhibition | 2%
